Experiments:
[1] = species: Rattus norvegicus; experiment: Effect of compound on AFB1-induced micronuclei formation in rat bone marrow cells in the presence of AFB1 (Activity: Micronucleated cells/1000 cells); format: functional
[2] = The compound was evaluated for in Vitro binding of AFB1 to DNA in rat liver microsomes; Pre-incubation time being 10 mins; details: Microsome
[3] = species: Rattus norvegicus; experiment: Influence (5 uM) on transacetylase catalyzed time dependent activation of NADPH cytochrome C reductase at pre-incubation time being 20 mins; format: functional
Summary of the method: (§1)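 Rat liver microsomes were preincubated at 37 °C with test compound (in DMSO) in 0.05 M phosphate buffer, pH 7.7. Aliquots were taken at 5, 10, 20 and 30 min into a cuvette with EDTA, cytochrome C and NADPH. NADPH–cytochrome C reductase activity was followed at 550 nm. Values are means of four observations.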

[4] = species: Rattus norvegicus; experiment: Influence (5 uM) on transacetylase catalyzed time dependent activation of NADPH cytochrome C reductase at pre-incubation time being 10 mins; format: functional; summary of the method: as §1
[5] = species: Rattus norvegicus; experiment: Effect of compound on AFB1-induced micronuclei formation in rat bone marrow cells (Activity: Micronucleated cells/1000 cells); format: functional
[6] = The compound was evaluated for in Vitro binding of AFB1 to DNA in rat liver microsomes; Pre-incubation time being 30 mins; details: Microsome
[7] = species: Rattus norvegicus; experiment: Influence (5 uM) on transacetylase catalyzed time dependent activation of NADPH cytochrome C reductase at pre-incubation time being 30 mins; format: functional; summary of the method: as §1
[8] = species: Rattus norvegicus; experiment: Influence (5 uM) on transacetylase catalyzed time dependent activation of NADPH cytochrome C reductase at pre-incubation time being 5 mins; format: functional; summary of the method: as §1
[9] = The compound was evaluated for in Vitro binding of AFB1 to DNA in rat liver microsomes; Pre-incubation time being 20 mins; details: Microsome
[10] = species: Rattus norvegicus; experiment: Influence (2 uM) on transacetylase catalyzed time dependent activation of NADPH cytochrome C reductase at pre-incubation time being 30 mins; format: functional; summary of the method: as §1
[11] = species: Rattus norvegicus; experiment: Influence (2 uM) on transacetylase catalyzed time dependent activation of NADPH cytochrome C reductase at pre-incubation time being 5 mins; format: functional; summary of the method: as §1
[12] = species: Rattus norvegicus; experiment: Influence (2 uM) on transacetylase catalyzed time dependent activation of NADPH cytochrome C reductase at pre-incubation time being 10 mins; format: functional; summary of the method: as §1
[13] = species: Rattus norvegicus; experiment: Influence (2 uM) on transacetylase catalyzed time dependent activation of NADPH cytochrome C reductase at pre-incubation time being 20 mins; format: functional; summary of the method: as §1

| SMILES | Activity [1] | inhibition [2] | Activation [3] | Activation [4] | Activity [5] | inhibition [6] | Activation [7] | Activation [8] | inhibition [9] | Activation [10] | Activation [11] | Activation [12] | Activation [13] |
| --- | --- | --- | --- | --- | --- | --- | --- | --- | --- | --- | --- | --- | --- |
| CC(=O)Oc1cc(OC(C)=O)c2c(=O)c(OC(C)=O)c(-c3ccc(OC(C)=O)c(OC(C)=O)c3)oc2c1 | 4.75 | 6.7% | 25% | 13.3% | 2.25 | 18% | 37% | 7.1% | 12.8% |  |  |  |  |
| O=c1c(O)c(-c2ccc(O)c(O)c2)oc2cc(O)cc(O)c12 [QUERCETIN] | 6 | 5.7% | 5.4% | 3.3% | 2 | 6.2% | 5.7% | 3.7% | 5.2% |  |  |  |  |
| CC(=O)Oc1ccc2c(C)cc(=O)oc2c1OC(C)=O | 3.75 | 19% |  |  | 2.25 | 56.8% |  |  | 37.5% | 57.6% | 10.2% | 18.9% | 39.9% |
| Cc1cc(=O)oc2c(O)c(O)ccc12 [4-METHYLDAPHNETIN] |  | 8.5% | 3.1% | 2.5% |  | 8.9% | 3.5% | 2.8% | 8.2% |  |  |  |  |

Reference: ChEMBL document CHEMBL1135327, “Comparison of the prevention of aflatoxin b(1)-induced genotoxicity by quercetin and quercetin pentaacetate” (2002)
